This is a sample that favours compounds with a hit; in the whole collection about 0.9% have one here.
RGS4-Gao reg = modulators of RGS4 binding to Galphao, primary screen, biochemical, multiplexed bead flow cytometry; Guanine nucleotide-binding protein G(o) subunit alpha (Homo sapiens), P09471; actives lie on both sides; binding response (% of control), % at 10 µM; 220,000 compounds, 0.33% hits; AID 1415, 2008; in the data active = binding response below about 49% or above about 150%; inactive = in between;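 note: fluorescent Galphao activated with aluminum fluoride binding bead-coupled RGS4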
RGS7-Gao = RGS7-Galphao binding modulators, primary screen, biochemical, multiplexed bead flow cytometry; Guanine nucleotide-binding protein G(o) subunit alpha (Homo sapiens), P09471; actives lie on both sides; AID 1439, 2008; 220,000 compounds, 0.35% hits; binding response (% of control), % at 10 µM; in the data active = binding response below about 49% or above about 150%; inconclusive = no clear call, values can overlap the other calls; inactive = in between;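 note: fluorescent Galphao held in activated GDP-AlF4 state binding bead-coupled RGS7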
RGS8-Gao = RGS8-Galphao binding modulators, primary screen, biochemical, multiplexed bead flow cytometry. AID 1423, 2008. response (percent of control binding), % at 10 µM. Guanine nucleotide-binding protein G(o) subunit alpha (Homo sapiens), P09471. actives lie on both sides. 220,000 compounds, 0.34% hits; in the data active = response below about 60% or above about 140%; inactive = in between;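 note: Galphao activated as the GDP aluminium fluoride complex binding bead-coupled RGS8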
RGS16-Gao HTS = modulators of RGS16 binding to Galphao, primary screen, biochemical, human proteins, multiplexed bead flow cytometry | binding response (% of control), % at 10 µM | bead-based flow cytometry RGS16-Galphao binding, fluorescence; actives lie on both sides | 220,000 compounds, 0.38% hits;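 note: Galphao activated by GDP with aluminum fluoride before binding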
ABCG2 inh = ABCG2 efflux pump inhibitors, primary screen, multiplex with ABCB1, IgMXP3 cells, flow cytometry | Broad substrate specificity ATP-binding cassette transporter ABCG2 (Homo sapiens), Q9UNQ0 | JC-1 efflux | inhibition, % at 6.6 µM | 190,000 compounds, 0.1% hits | AID 1325, 2008;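 active = inhibition above 80%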;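 note: 0% = DMSO and 100% = nicardipine control wells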
Target sequence (Q9UNQ0 whole entry, looked up): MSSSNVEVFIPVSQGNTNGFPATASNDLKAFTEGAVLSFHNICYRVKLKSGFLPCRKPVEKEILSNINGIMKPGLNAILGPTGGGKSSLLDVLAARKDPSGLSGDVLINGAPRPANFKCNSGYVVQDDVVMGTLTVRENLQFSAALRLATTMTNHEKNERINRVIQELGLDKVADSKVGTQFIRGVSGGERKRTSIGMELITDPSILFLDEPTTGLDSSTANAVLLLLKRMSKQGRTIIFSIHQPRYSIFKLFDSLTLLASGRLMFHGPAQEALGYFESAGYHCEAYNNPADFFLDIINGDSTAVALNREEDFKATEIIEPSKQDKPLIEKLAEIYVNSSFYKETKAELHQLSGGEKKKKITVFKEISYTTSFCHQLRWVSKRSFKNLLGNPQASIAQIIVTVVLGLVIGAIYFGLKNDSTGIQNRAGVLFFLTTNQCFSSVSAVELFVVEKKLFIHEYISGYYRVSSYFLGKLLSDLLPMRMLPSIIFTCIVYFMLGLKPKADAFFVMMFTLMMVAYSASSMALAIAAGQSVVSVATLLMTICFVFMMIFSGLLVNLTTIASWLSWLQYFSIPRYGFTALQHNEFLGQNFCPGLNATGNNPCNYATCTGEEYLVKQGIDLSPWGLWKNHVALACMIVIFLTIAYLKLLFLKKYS
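Times: 10 min at 25 °C | Test system: Two drug-resistant human cell lines, ABCG2 and ABCB1 | Quantity: 3 million cells/mL final, two lines in 1:1 ratio | Signal: Flow cytometry, 530 nm JC-1 signal | Dosing: Compound at 6.6 µM | Controls: Nicardipine and DMSO wells | Reagent: JC-1 as fluorescent efflux pump substrate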
ABCB1 inh = ABCB1 efflux pump inhibitors, primary screen, cell-based, multiplex, flow cytometry, ABCG2 counter-screen. AID 1326, 2008. inhibition, % at 6.6 µM. 190,000 compounds, 0.067% hits. ATP-dependent translocase ABCB1 (Homo sapiens), P08183. CCRF-Adr cells, JC-1 efflux; in the data active = inhibition above about 40%;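 note: 0% = vehicle and 100% = reference inhibitor; higher value means more JC-1 retained so stronger ABCB1 efflux block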
RGS4-Gao HTS = modulators of RGS–Galpha-o binding, primary screen, biochemical, multiplexed beads, flow cytometry, RGS4/7/8/16/19; AID 1504, 2009; multiplexed bead flow cytometry; shares compounds with RGS16-Gao HTS; RGS4–Galpha-o binding response, % at 10 µM; 1,600 compounds, 99% hits;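 note: fluorescently labeled Galpha-o bound to GDP with aluminium fluoride binding biotinylated RGS beads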
Avidin counter = disruption of biotin probe capture by avidin, counter-screen for RGS protein interaction modulators, biochemical, flow cytometry, bead-based. streptavidin beads, fluorescein-biotin binding. 1,700 tested, under 10 active. inhibition, % at 10 µM. shares compounds with RGS16-Gao HTS;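 active = inhibition above 50%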;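 note: median green fluorescence of gated singlet beads compared with DMSO control wells; 0% = DMSO wells and 100% = complete loss of bead fluorescence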
RGS8-Gao single = RGS8-Galphao binding modulators, confirmation, biochemical, multiplexed bead flow cytometry, single concentration | shares compounds with RGS16-Gao HTS | AID 1836, 2009 | 1,700 compounds, 3% hits | bead-based flow cytometry RGS8-Galphao binding, fluorescence; actives lie on both sides | binding response (% of control), % at 10 µM; in the data active = binding response below about 72% or above about 130%; inactive = in between;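 note: Galphao activated as GDP AlF4 complex before binding bead RGS8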
RGS7-Gao single = RGS7-Galphao binding modulators, confirmation, biochemical, multiplexed bead flow cytometry, single concentration. shares compounds with RGS16-Gao HTS. bead-based flow cytometry RGS7-Galphao binding; actives lie on both sides. response (percent of control binding), % at 10 µM. 1,700 compounds, 7.8% hits. AID 1837, 2009; in the data active = response below about 75% or above about 130%; inactive = in between;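 note: fluorescent Galphao activated with GDP and aluminum fluoride binding bead-coupled RGS7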
RGS16-Gao single = modulators of RGS16-Galphao protein binding, confirmation, biochemical, single concentration, multiplexed bead flow cytometry | response (% of control binding), % at 10 µM | bead-based flow cytometry; actives lie on both sides | 1,700 compounds, 4% hits | shares compounds with RGS16-Gao HTS; in the data active = response below about 74% or above about 130%; inactive = in between;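 note: Galphao activated as the GDP aluminium fluoride complex binding bead-coupled RGS16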
RGS4-Gao confirm = modulators of RGS4-Galphao protein binding, confirmation, biochemical, single concentration, multiplexed bead flow cytometry; shares compounds with RGS16-Gao HTS; actives lie on both sides; binding response (% of control), % at 10 µM; 1,700 compounds, 4% hits; AID 1840, 2009; in the data active = binding response below about 74% or above about 130%; inactive = in between
RGS19-Gao single = regulators of RGS19-Galphao binding, confirmation, biochemical, single point, multiplexed bead flow cytometry | shares compounds with RGS16-Gao HTS | bead-based flow cytometry RGS19-Galphao binding; actives lie on both sides | response (percent of control binding), % at 10 µM | 1,700 compounds, 5% hits; in the data active = response below about 50% or above about 160%; inactive = in between;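 note: 100% = no compound control and 0% = blank background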
An asterisk follows results filed as active; ? = inconclusive; · = no result given; [ ] = remark or other dose. Unless noted, the rule behind the calls is not given here.

SMILES	RGS4-Gao reg	RGS7-Gao	RGS8-Gao	RGS16-Gao HTS	ABCG2 inh	ABCB1 inh	RGS4-Gao HTS	Avidin counter	RGS8-Gao single	RGS7-Gao single	RGS16-Gao single	RGS4-Gao confirm	RGS19-Gao single
COCCNC(=O)c1cc(Sc2nnc(C)s2)nc2ccccc12	36*	?	60*	40	·	·	·	-1	105	94	111	96	109
O=C(O)C1CCCCC1C(=O)Nc1ccc(Cl)cc1Cl (configuration not stated)	90	91	98	90	3	0	·	·	·	·	·	·	·
O=C(Nc1ccc(-c2nc3ccccc3s2)c(OC(=O)c2ccccc2)c1)c1ccccc1	97	97	107	103	-4	0	·	·	·	·	·	·	·
Cn1c(CCCOc2ccc(Cl)cc2Cl)nnc1SCC(=O)Nc1ccc(F)c(Cl)c1	102	102	101	99	0	0	·	·	·	·	·	·	·
COc1ccccc1NC(=O)Nc1ccc(CC#N)cc1	109	?	106	107	·	·	·	·	·	·	·	·	·
CC(C)(C)NC(=O)c1cccc2c1OC(C)(C)C2	87	89	66	20*	9	1	87*	0	98	94	100	98	80
CC(C)CNc1nc(Oc2ccc(=O)n(C)n2)nc(N2CCOCC2)n1	100	102	100	100	1	0	·	·	·	·	·	·	·
CC(C(=O)NC(=O)NCc1ccccc1)N1C(=O)c2ccccc2C1=O (configuration not stated)	140	·	·	·	0	0	·	0	98	97	96	98	106
O=C(N[C@@H](Cc1ccc(O)cc1)C(=O)O)c1ccc(C(F)(F)F)cc1	138	152*[activator]	105	123	-1	0	138*	0	97	98	99	101	106
O=c1oc2ccccc2c(N2CCCCC2)c1[N+](=O)[O-]	101	102	100	103	13	0	·	·	·	·	·	·	·
S=c1[nH]nc(-c2ccc3ccccc3n2)n1-c1ccc(Cl)cc1	110	119	114	177*[activator]	-7	-1	110*	-2	91	101	92	95	99

Screening data deposited in PubChem by NMMLSC.
